Results on 15 compounds are retold here after PMC9046076 (International Journal for Parasitology: Drugs and Drug …, 2022).

Each structure is given as a SMILES string. pIC50: −log10 of the molar value. Where two headings read alike, the source gives them in different places.

The test system of series [1] is T. gondii type I RH strain. In words: In vitro T. gondii type I RH. The format is cell-based, Toxoplasma gondii. The following applies: for reduction of T. gondii parasite growth: 11 μM, added immediately after infection, 48 h, HFF cells; for SI T. gondii (selectivity index): SI = IC50 HCT-8 (or HFF)/IC50 parasite (at 0 h p.i.); for pIC50: Toxoplasma gondii, HFF. The essentials:
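Single-concentration screen: confluent HFF monolayers in IMDM were infected with about 5 × 10³ RH-YFP tachyzoites per well, and test compound (11 μM final, in DMSO) was added immediately. Controls were atovaquone at 0.5 μM, DMSO vehicle and uninfected background wells. After 48 h at 37 °C with 5% CO₂, YFP was quantified from 9 thresholded 20× images per well. Percent inhibition was taken against DMSO; triplicates, repeated at least thrice.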

Series [2] is described as follows: WST-1 cytotoxicity assay in uninfected HFF cells. The format is cell-based. As to conditions: human. Background: Tetrazolium dyes change colour on reduction, which living cells bring about.
Series [3] can be described thus: WST-1 cytotoxicity assay in uninfected HCT-8 cells. The format is cell-based. The following applies: human. The procedure, abridged:
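HCT-8 cells (5 × 10⁴/well) were grown overnight at 37 °C, 5% CO₂ in phenol-red-free RPMI-1640 with added glucose, bicarbonate, pyruvate and 10% heat-inactivated FBS. They were treated with test compound (20 μM screen or dose range) or DMSO for 48 h. WST-1 was then added for 1 h at 37 °C in the dark, and absorbance read at 440 nm (reference 690 nm). % toxicity = (OD_DMSO − OD_compound)/OD_DMSO × 100. IC50 by nonlinear regression of triplicate means.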

The test system of series [4] is T. gondii Type II (ME49) cysts in rats' brains. The format is in vivo, Toxoplasma gondii. The following applies: JS-2-41 3 mg/kg; for reduction in the number of Toxoplasma cysts in the brain: infected rats, 14 days of treatment, JS-2-44 4 mg/kg i.p.; for decrease in brain cysts compared to untreated rats: male Brown Norway rats, i.p. daily for 14 days, JS-2-44 4 mg/kg. The procedure, abridged: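 Male Brown Norway rats, 4 weeks old, were acclimatised 7 days, then inoculated i.m. with 5 × 10⁴ ME49 tachyzoites in 0.1 ml PBS. Once brain cysts were confirmed in two untreated rats, groups (n = 3) received daily i.p. test compound or atovaquone (5 mg/kg) in 0.2 ml 5% DMSO/PBS for 2 weeks; untreated rats got vehicle. Brains were homogenised in 5 ml PBS, cysts counted in 50 μl on 3 slides (10×) and scaled to total volume. One-way ANOVA with Dunnett.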

The subject of series [5] is T. gondii type II ME49 strain. Kind of series: In vitro T. gondii type II ME49. The format is cell-based. As to conditions: Toxoplasma gondii, HFF, 48 h, read-out: IC50 against T. gondii Type II (ME49) in HFF cells.
Series [6] concerns C. parvum AUCP-1 isolate. Kind of series: In vitro C. parvum growth inhibition in HCT-8 cells, immunofluorescence assay. The following applies: for pIC50: Cryptosporidium parvum; for SI C. parvum (selectivity index): SI = IC50 HCT-8 (or HFF)/IC50 parasite (at 0 h p.i.). The format is cell-based, Cryptosporidium parvum. The essentials:
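Confluent HCT-8 monolayers in supplemented RPMI-1640 infected with 10⁵ freshly excysted sporozoites per well. […] After 72 h, cells were fixed in methanol-acetic acid (9:1), permeabilised, blocked with 5% goat serum and stained overnight at 4 °C with fluorescein anti-C. parvum antibody. Imaged at 20×, triplicates, three assays, nonlinear regression IC50; SI = host-cell IC50/parasite IC50 (0 h p.i.).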

The mark [7] stands for this setting: read-out: Parasite IC50 T. gondii 0h p.i.
Setting [8] is: read-out: Parasite IC50 T. gondii 2h p.i.
Where [9] appears, read: HCT-8, read-out: Parasite IC50 C. parvum 0h p.i.
[10] abbreviates: HCT-8, read-out: Parasite IC50 C. parvum 2h p.i.

As for `CC(C)(NC(=O)c1cc2c(Cl)cc(Cl)cc2[nH]1)c1cn(C23CC4CC(CC(C4)C2)C3)nn1` [JS-2-31, N-(2-(1-(Adamantan-1-yl)-1H-1,2,3-triazol-4-yl)propan-2-yl)-4,6-dichloro-1H-indole-2-carboxamide], in series [1], the “reduction of T. gondii parasite growth” value was “over 50%” and the “SI T. gondii (selectivity index)” value was 17.15. In series [1] (setting [7]), the pIC50 (in general, the IC50 on a negative log10 scale, so that one unit is a factor of ten) is 5.10. Also, in series [1] (setting [8]), the pIC50 is 4.92. Besides, the IC50 (commonly the concentration that inhibits the measured activity by half) at 48 h in series [2] came to 135 µM.
Take `CC(C)(NC(=O)c1cc2c(F)cc(F)cc2[nH]1)c1cn(Cc2ccccc2)nn1` [JS-2-18, N-(2-(1-Benzyl-1H-1,2,3-triazol-4-yl)propan-2-yl)-4,6-difluoro-1H-indole-2-carboxamide]: the half-inhibitory concentration (IC50) at 48 h in series [3] is 205 µM.
On to `CC(C)(NC(=O)c1cc2c(F)cc(F)cc2[nH]1)c1cn(Cc2ccccc2Cl)nn1` [JS-2-25, N-(2-(1-(2-Chlorobenzyl)-1H-1,2,3-triazol-4-yl)propan-2-yl)-4,6-difluoro-1H-indole-2-carboxamide], for which, in series [3], the midpoint of inhibition, the IC50 at 48 h, lay at 107 µM.
Turning to `CC1(C)COC(c2ccc(-c3cn(C45CC6CC(CC(C6)C4)C5)nn3)cc2)OC1` [JS-2-41, 1-(Adamantan-1-yl)-4-(4-(5,5-dimethyl-1,3-dioxan-2-yl)phenyl)-1H-1,2,3-triazole], in series [1], the “reduction of T. gondii parasite growth” value is on record as “over 50%”. For the same compound, the pIC50 in series [1] (setting [7]) is 5.71; in series [1] (setting [8]) it was 5.67; in series [5] it was 5.82. Besides, half-maximal inhibition in series [2] (IC50 at 48 h) was put at 168 µM. For the same compound, the “reduction in the number of Toxoplasma cysts in the brain” value in series [4] is reported as “over 90%”. The “decrease in brain cysts compared to untreated rats” value in series [4] is 10 fold.
On to `O=C1C(O)=C([C@H]2CC[C@H](c3ccc(Cl)cc3)CC2)C(=O)c2ccccc21` [ATQ, atovaquone, reference compound], for which the pIC50 was 7.08 in series [1] (setting [7]) and 7.06 in series [1] (setting [8]).
On to `CC(C)(NC(=O)c1cc2c(Cl)cc(Cl)cc2[nH]1)c1cn(Cc2cccc(Cl)c2)nn1` [JS-2-30, 4,6-Dichloro-N-(2-(1-(3-chlorobenzyl)-1H-1,2,3-triazol-4-yl)propan-2-yl)-1H-indole-2-carboxamide], for which, in series [1], the “reduction of T. gondii parasite growth” value was “over 50%”. Also, the pIC50 in series [1] (setting [7]) was 5.27; in series [1] (setting [8]), 5.20; in series [6] (setting [9]), 5.30; in series [6] (setting [10]) it was 5.23. Besides, the “SI C. parvum (selectivity index)” value in series [6] worked out at 38.16. The figures for the IC50 at 48 h in series [2] and in series [3] were 268 µM and 193 µM, respectively.
`CC(C)(NC(=O)c1cc2c(Cl)cc(Cl)cc2[nH]1)c1cn(Cc2ccccc2)nn1` [JS-2-27, N-(2-(1-Benzyl-1H-1,2,3-triazol-4-yl)propan-2-yl)-4,6-dichloro-1H-indole-2-carboxamide]: the negative-log IC50 (pIC50) was 5.03 in series [6] (setting [9]) and 4.97 in series [6] (setting [10]). Further, the “SI C. parvum (selectivity index)” value in series [6] amounted to 27.09. This compound also had an IC50 at 48 h in series [3] of 254 µM.
`C#CC(C)(C)NC(=O)c1cc2c(F)cc(F)cc2[nH]1` [JS-2-15, 4,6-Difluoro-N-(2-methylbut-3-yn-2-yl)-1H-indole-2-carboxamide]: the IC50 at 48 h in series [3] turned out to be 109 µM.
The same measure, in the same setting: the figure for `CC(C)(NC(=O)c1cc2c(F)cc(F)cc2[nH]1)c1cn(Cc2ccc(Cl)c(Cl)c2)nn1` [JS-2-43, N-(2-(1-(3,4-Dichlorobenzyl)-1H-1,2,3-triazol-4-yl)propan-2-yl)-4,6-difluoro-1H-indole-2-carboxamide] is 174 µM.
For the compound `CC(C)(NC(=O)c1cc2c(F)cc(F)cc2[nH]1)c1cn(C23CC4CC(CC(C4)C2)C3)nn1` [JS-2-19, N-(2-(1-(Adamantan-1-yl)-1H-1,2,3-triazol-4-yl)propan-2-yl)-4,6-difluoro-1H-indole-2-carboxamide], in series [1], the “reduction of T. gondii parasite growth” value is recorded as “over 50%” and the “SI T. gondii (selectivity index)” value came to 12.66. In addition, the negative-log IC50 (pIC50) in series [1] (setting [7]) was 5.07. Further, in series [1] (setting [8]), the pIC50 is 4.97. The IC50 at 48 h in series [2] was found to be 108 µM.
In the case of `NC[C@@H]1O[C@H](O[C@H]2[C@@H](O)[C@H](O[C@@H]3[C@@H](O)[C@H](N)C[C@H](N)[C@H]3O[C@H]3O[C@H](CO)[C@@H](O)[C@H](O)[C@H]3N)O[C@@H]2CO)[C@H](N)[C@@H](O)[C@@H]1O` [PMO, paromomycin, reference compound], the pIC50 in series [6] (setting [9]) is 3.66; in series [6] (setting [10]), 3.64.
On to `CC(C)(NC(=O)c1cc2c(Cl)cc(Cl)cc2[nH]1)c1cn(Cc2ccccc2Cl)nn1` [JS-2-28, 4,6-Dichloro-N-(2-(1-(2-chlorobenzyl)-1H-1,2,3-triazol-4-yl)propan-2-yl)-1H-indole-2-carboxamide], for which the “reduction of T. gondii parasite growth” value in series [1] is given as “over 50%”. Further, the pIC50 is 4.93 in series [1] (setting [7]), 4.72 in series [1] (setting [8]), 5.08 in series [6] (setting [9]) and 5.07 in series [6] (setting [10]). Moreover, the “SI C. parvum (selectivity index)” value in series [6] is listed as 28.05. In addition, the figures for the half-maximal inhibitory concentration (IC50) at 48 h in series [2] and in series [3] were 209 µM and 233 µM, respectively.
In turn, `c1ccc(-c2cn(C34CC5CC(CC(C5)C3)C4)nn2)cc1` [JS-2-40, 1-(Adamantan-1-yl)-4-phenyl-1H-1,2,3-triazole] had an IC50 at 48 h in series [3] of 135 µM.
With `C#CC(C)(C)NC(=O)c1cc2c(Cl)cc(Cl)cc2[nH]1` [JS-2-22, 4,6-Dichloro-N-(2-methylbut-3-yn-2-yl)-1H-indole-2-carboxamide], the negative-log IC50 (pIC50) in series [6] (setting [9]) is 4.91; in series [6] (setting [10]) it was 4.90. Moreover, the “SI C. parvum (selectivity index)” value in series [6] was found to be 8.24. In series [3], this compound had a half-maximal inhibitory concentration (IC50) at 48 h of 101 µM.
Regarding `CC(C)(NC(=O)c1cc2c(Cl)cc(Cl)cc2[nH]1)c1cn(Cc2ccc(Cl)c(Cl)c2)nn1` [JS-2-44, 4,6-Dichloro-N-(2-(1-(3,4-dichlorobenzyl)-1H-1,2,3-triazol-4-yl)propan-2-yl)-1H-indole-2-carboxamide], the negative logarithm of the IC50 (pIC50) in series [1] (setting [7]) is 5.53; in series [1] (setting [8]) it was 5.49; in series [6] (setting [9]) it was 5.12; in series [6] (setting [10]), 5.04; in series [5], 4.98. Besides, the “SI C. parvum (selectivity index)” value in series [6] was 27.48. Further, the IC50 at 48 h in series [2] was 209 µM; in series [3] it was 210 µM. Also, the “reduction in the number of Toxoplasma cysts in the brain” value in series [4] is given as “over 90%”. Moreover, the “decrease in brain cysts compared to untreated rats” value in series [4] stood at 10 fold.
